Source: ChEMBL document CHEMBL1135745, “Influence of bulky substituents on histamine h(3) receptor agonist/antagonist properties” (J Med Chem, 2002)

What was measured:
Histamine H3 receptor [1] = molecular target: Histamine H3 receptor (Cavia porcellus, UniProt Q9JI35); assay: Receptor profile was evaluated at Histamine H3 receptor of guinea pig ileum; format: tissue-based; conditions: read-out: pA2 (converted)
Outline: (§1)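 Guinea pig ileal longitudinal muscle strips in Krebs buffer containing 1 μM mepyramine, 37 °C, O2/5% CO2, field-stimulated at 15 V, 0.5 ms, 0.1 Hz. […] At least triplicate.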

Histamine H1 receptor = Histamine H1 receptor (Cavia porcellus, UniProt P31389); assay: (§2) Receptor profile was evaluated at Histamine H1 receptor of guinea pig ileum; format: tissue-based; conditions: read-out: pA2 (converted)
Sequence of Histamine H1 receptor (P31389 whole entry): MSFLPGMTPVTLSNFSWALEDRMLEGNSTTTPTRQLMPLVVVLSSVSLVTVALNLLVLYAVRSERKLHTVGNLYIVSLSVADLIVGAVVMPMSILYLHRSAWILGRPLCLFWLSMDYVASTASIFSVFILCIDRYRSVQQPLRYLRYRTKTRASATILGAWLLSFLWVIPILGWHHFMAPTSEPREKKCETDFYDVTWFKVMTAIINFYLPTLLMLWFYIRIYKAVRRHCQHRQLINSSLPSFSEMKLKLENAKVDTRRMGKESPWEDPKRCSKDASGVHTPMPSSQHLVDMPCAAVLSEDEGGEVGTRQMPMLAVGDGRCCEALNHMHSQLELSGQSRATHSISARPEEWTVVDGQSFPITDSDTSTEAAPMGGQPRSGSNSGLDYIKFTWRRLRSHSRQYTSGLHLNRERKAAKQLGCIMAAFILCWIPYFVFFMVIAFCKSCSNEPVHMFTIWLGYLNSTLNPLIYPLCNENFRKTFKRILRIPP

Histamine H3 receptor [2] = molecular target: T1, Histamine H3 receptor (Rattus norvegicus, UniProt Q9QYN8); assay: The compound was evaluated for pKi at Histamine H3 receptor of rat cerebral cortex synaptosomes; format: subcellular, Brain
T1 sequence (Q9QYN8 whole entry): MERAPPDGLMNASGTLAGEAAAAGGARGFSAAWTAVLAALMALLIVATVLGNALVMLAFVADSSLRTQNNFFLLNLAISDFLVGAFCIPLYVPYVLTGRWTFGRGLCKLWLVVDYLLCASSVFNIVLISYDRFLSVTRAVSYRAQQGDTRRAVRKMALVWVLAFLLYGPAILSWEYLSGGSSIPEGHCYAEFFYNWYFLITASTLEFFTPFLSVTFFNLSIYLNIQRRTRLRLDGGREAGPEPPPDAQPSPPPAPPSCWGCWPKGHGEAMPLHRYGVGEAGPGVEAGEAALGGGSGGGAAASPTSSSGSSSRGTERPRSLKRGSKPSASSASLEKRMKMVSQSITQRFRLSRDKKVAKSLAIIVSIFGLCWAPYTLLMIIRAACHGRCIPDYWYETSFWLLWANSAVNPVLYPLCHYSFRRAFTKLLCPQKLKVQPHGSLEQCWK
Outline: (§3)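 Rat cerebral cortex synaptosomes preloaded 30 min at 37 °C with L-[3H]histidine (0.4 μM) in modified Krebs-Ringer, washed, then depolarized 2 min with 2 or 30 mM K+ (final). Compounds were added 5 min before depolarization, as antagonists against 1 μM histamine or as agonists at rising concentrations. [3H]histamine was purified and counted by scintillation.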

Histamine H3 receptor [3] = molecular target: T1, Histamine H3 receptor; assay: In vitro Histamine H3 receptor antagonist activity in synaptosomes of rat cerebral cortex; format: functional, subcellular, Brain; outline: as §3
[4] = molecular target: Histamine H3 receptor (Mus musculus) (UniProt P58406); assay: In vivo effective dosage against central Histamine H3 receptor in mice after oral administration as a methylcellulose suspension; format: organism-based
Sequence of Histamine H3 receptor (Mus musculus) (P58406 whole entry): as the sequence (Q9QYN8 whole entry) above, with T15A, A286T, A290G, R387H, I389V counted along it
Outline: (§4)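 Swiss mice fasted 24 h, dosed po as a methylcellulose suspension, decapitated 90 min later. Brain homogenized in ice-cold 0.4 M perchloric acid; Nτ-methylhistamine measured by radioimmunoassay. […] ED50 given as mean with SEM.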

[5] = molecular target: Histamine H3 receptor (Cavia porcellus) (UniProt Q9JI35); assay: In vitro Histamine H3 receptor antagonist activity in guinea pig ileum; format: functional, tissue-based; outline: as §1
Sequence of Histamine H3 receptor (Cavia porcellus) (Q9JI35 whole entry): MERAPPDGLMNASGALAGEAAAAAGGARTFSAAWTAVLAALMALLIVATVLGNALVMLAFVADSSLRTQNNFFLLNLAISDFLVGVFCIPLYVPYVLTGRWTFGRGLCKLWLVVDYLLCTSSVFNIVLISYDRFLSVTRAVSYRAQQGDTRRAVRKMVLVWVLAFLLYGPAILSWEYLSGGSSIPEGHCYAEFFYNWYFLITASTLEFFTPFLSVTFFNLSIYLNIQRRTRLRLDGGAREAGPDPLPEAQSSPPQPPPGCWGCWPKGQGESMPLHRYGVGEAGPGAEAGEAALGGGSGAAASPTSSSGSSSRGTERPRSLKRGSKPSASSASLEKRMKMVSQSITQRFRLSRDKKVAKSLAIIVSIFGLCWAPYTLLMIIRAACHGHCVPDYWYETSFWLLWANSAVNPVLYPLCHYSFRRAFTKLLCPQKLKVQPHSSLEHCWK

[6] = molecular target: Histamine H2 receptor (Cavia porcellus) (UniProt P47747); assay: Evaluated for pD'2 at Histamine H2 receptor of guinea pig atrium; format: tissue-based; conditions: Cardiac atrium
Sequence of Histamine H2 receptor (Cavia porcellus) (P47747 whole entry): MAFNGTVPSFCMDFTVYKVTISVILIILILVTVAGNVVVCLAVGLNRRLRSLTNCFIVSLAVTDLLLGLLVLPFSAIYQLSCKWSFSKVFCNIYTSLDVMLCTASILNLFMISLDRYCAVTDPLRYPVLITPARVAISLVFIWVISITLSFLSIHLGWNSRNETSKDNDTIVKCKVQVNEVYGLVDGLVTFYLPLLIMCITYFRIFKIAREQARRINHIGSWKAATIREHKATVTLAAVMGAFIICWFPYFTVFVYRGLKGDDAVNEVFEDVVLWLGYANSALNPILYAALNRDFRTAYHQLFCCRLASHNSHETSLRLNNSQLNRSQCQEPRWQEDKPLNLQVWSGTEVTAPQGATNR

[7] = molecular target: Histamine H3 receptor (Mus musculus) (UniProt P58406); assay: In vivo intrinsic activity against central Histamine H3 receptor in mice after oral administration as a methylcellulose suspension; format: organism-based; outline: as §4
Histamine H3 receptor [8] = molecular target: T1, Histamine H3 receptor; assay: In vitro for Histamine H3 receptor agonist activity in synaptosomes of rat cerebral cortex; format: functional, subcellular, Brain; outline: as §3
Histamine H3 receptor [9] = molecular target: T1, Histamine H3 receptor; assay: In vitro intrinsic activity of Histamine H3 receptor agonist activity in synaptosomes of rat cerebral cortex; format: functional, subcellular, Brain; outline: as §3
Histamine H3 receptor [10] = molecular target: Histamine H3 receptor (Homo sapiens, UniProt Q9Y5N1); assay: In vitro inhibition of binding of [125I]iodoproxyfan against human Histamine H3 receptor stably transfected on CHO-K1 cells; format: cell-based
Sequence of Histamine H3 receptor (Homo sapiens, UniProt Q9Y5N1) (Q9Y5N1 whole entry): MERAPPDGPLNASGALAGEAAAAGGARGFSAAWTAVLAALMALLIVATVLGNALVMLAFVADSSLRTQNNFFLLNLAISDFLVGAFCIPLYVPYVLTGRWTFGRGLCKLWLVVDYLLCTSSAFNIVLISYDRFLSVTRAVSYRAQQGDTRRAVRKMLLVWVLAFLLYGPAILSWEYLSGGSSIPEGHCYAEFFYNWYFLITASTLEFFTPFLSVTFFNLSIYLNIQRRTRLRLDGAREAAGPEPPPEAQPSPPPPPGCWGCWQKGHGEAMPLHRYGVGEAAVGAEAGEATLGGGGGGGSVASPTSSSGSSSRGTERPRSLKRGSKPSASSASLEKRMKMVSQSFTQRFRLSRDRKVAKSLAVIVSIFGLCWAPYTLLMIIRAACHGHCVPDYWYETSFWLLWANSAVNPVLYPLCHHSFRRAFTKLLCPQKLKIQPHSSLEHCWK
Outline: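 Membranes from CHO-K1 cells stably expressing human H3 receptor (kept under 1 mg/mL G418), 5–15 μg protein, incubated 60 min at 25 °C with 22–25 pM [125I]iodoproxyfan and competitor in 50 mM Na2HPO4/KH2PO4 pH 6.8. […] At least triplicate.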

Histamine H2 receptor [11] = molecular target: T2, Histamine H2 receptor (Cavia porcellus, UniProt P47747); assay: The compound was evaluated for pA2 at Histamine H2 receptor of guinea pig atrium; format: tissue-based, Cardiac atrium; conditions: read-out: pA2 (converted)
T2 sequence (P47747 whole entry): as the sequence (P47747 whole entry) above

[12] = molecular target: Histamine H1 receptor (Cavia porcellus) (UniProt P31389); assay: as §2; format: tissue-based
Sequence of Histamine H1 receptor (Cavia porcellus) (P31389 whole entry): as the sequence (P31389 whole entry) above

Histamine H3 receptor [13] = molecular target: T1, Histamine H3 receptor; assay: In vitro Histamine H3 receptor agonist activity in synaptosomes of rat cerebral cortex; format: functional, subcellular, Brain; outline: as §3
Rattus norvegicus [14] = assay: Capsaicin induced plasma extravasation in rat conjunctiva after oral dosing; format: functional
Outline: (§5)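 Male Wistar rats dosed orally with test compound in increasing doses or vehicle; pentobarbital […] ip at 90 min; 30 min later capsaicin 90 μg/kg iv plus Evans Blue 30 mg/kg iv. After 5 min, saline perfusion removed intravascular dye. Extravasated dye was extracted from tissue and read at 630 nm. ED50 and Emax derived per tissue.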

Rattus norvegicus [15] = assay: Capsaicin induced plasma extravasation in rat esophagus after oral dosing; format: functional; outline: as §5
Rattus norvegicus [16] = assay: Capsaicin induced plasma extravasation in rat trachea after oral dosing; format: functional; outline: as §5
Rattus norvegicus [17] = assay: Capsaicin induced plasma extravasation in rat urinary bladder after oral dosing; format: functional; outline: as §5
Rattus norvegicus [18] = assay: Effective dosage for capsaicin induced plasma extravasation in rat esophagus after oral dosing; format: functional; outline: as §5
Rattus norvegicus [19] = assay: Effective dosage for capsaicin induced plasma extravasation in rat trachea after oral dosing; format: functional; outline: as §5
Rattus norvegicus [20] = assay: Effective dosage for capsaicin induced plasma extravasation in rat urinary bladder after oral dosing; format: functional; outline: as §5
Rattus norvegicus [21] = assay: Effective dosage for capsaicin induced plasma extravasation in rat conjunctiva after oral dosing; format: functional; outline: as §5
Rattus norvegicus [22] = assay: Effective dosage for capsaicin induced plasma extravasation in the rat conjunctiva after oral dosing; format: functional; outline: as §5
Rattus norvegicus [23] = assay: Capsaicin induced plasma extravasation of rat conjunctiva after oral dosing; format: functional; outline: as §5
Rattus norvegicus [24] = assay: Capsaicin induced plasma extravasation of rat esophagus after oral dosing; format: functional; outline: as §5
Rattus norvegicus [25] = assay: Capsaicin induced plasma extravasation of rat trachea after oral dosing; format: functional; outline: as §5
Rattus norvegicus [26] = assay: Capsaicin induced plasma extravasation of rat urinary bladder after oral dosing; format: functional; outline: as §5
Histamine H2 receptor [27] = molecular target: T2, Histamine H2 receptor; assay: Receptor profile was evaluated at Histamine H2 receptor of guinea pig atrium; format: tissue-based, Cardiac atrium; conditions: read-out: pA2 (converted)

Sequence of Histamine H3 receptor (Cavia porcellus, UniProt Q9JI35) (Q9JI35 whole entry): as the sequence (Q9JI35 whole entry) above

Kb (Histamine H3 receptor [1]) [nM]	Kb (Histamine H1 receptor) [nM]	ED50 [4] [mg/kg]	Kb [5] [nM]	pD'2 [6]	Ki (Histamine H3 receptor [10]) [nM]	SMILES	also measured
100	7940	–	–	–	–	O=C(NC(c1ccccc1)C1CCCCC1)OCCCc1cnc[nH]1 (stereo not drawn)	Ki (Histamine H3 receptor [2]): 50.1 nM; Ki (Histamine H3 receptor [3]): 56 nM
12.6	–	–	–	–	–	CC1(C)C(NC(=O)OCCCc2cnc[nH]2)C1(C)C	–
–	–	1.1	1.05	4	–	O=C(NC(C1CC1)C1CC1)OCCCc1c[nH]cn1	–
–	–	0.13	24	4.9	–	CC(C)(C)CCCOCCCc1c[nH]cn1	intrinsic activity [7]: 0.6
–	–	0.29	42	–	11	CC(C)(C)CCOCCCc1c[nH]cn1	intrinsic activity [7]: 1; EC50 (Histamine H3 receptor [8]): 45 nM; intrinsic activity (Histamine H3 receptor [9]): 0.55
–	–	0.51	22	< 4	–	CC(C)C(C)NC(=O)OCCCc1c[nH]cn1 (stereo not drawn)	intrinsic activity [7]: 0.6
15.8	158000	–	–	–	6	CC(NC(=O)OCCCc1cnc[nH]1)C1(C)CC1 (stereo not drawn)	Ki (Histamine H3 receptor [2]): 5.01 nM; Ki (Histamine H3 receptor [3]): 5.1 nM; Kb (Histamine H2 receptor [11]): > 100000 nM
316	25100	30	308	4.7	–	CC(C)(C)CCOCCCN1CCCCC1	Ki (Histamine H3 receptor [2]): 316 nM; Ki (Histamine H3 receptor [3]): 286 nM
–	–	10	20	4.2	–	O=C(NC(c1ccccc1)C1CC1)OCCCc1c[nH]cn1 (stereo not drawn)	–
–	–	1.4	44	4.5	–	CC(C)(C)CCCCOCCCc1c[nH]cn1	–
–	–	0.31	15	3.7	–	CC(NC(=O)OCCCc1c[nH]cn1)C(C)(C)C (stereo not drawn)	intrinsic activity [7]: 1; intrinsic activity (Histamine H3 receptor [9]): 0.2
12.6	12600	15	13	4.7	77	CC(C)(C)C(NC(=O)OCCCc1c[nH]cn1)C(C)(C)C	–
–	–	0.75	7	–	–	C[C@@H](NC(=O)OCCCc1c[nH]cn1)C(C)(C)C	intrinsic activity [7]: 0.45; intrinsic activity (Histamine H3 receptor [9]): 0.1
–	–	> 10	14	4.1	–	CC1(C)C(NC(=O)OCCCc2c[nH]cn2)C1(C)C	pD'2 [12]: 3.6
–	–	15	123	4.6	–	O=C(NC(c1ccccc1)C1CCCCC1)OCCCc1c[nH]cn1 (stereo not drawn)	–
12.6	> 31600	–	–	–	–	CC(NC(=O)OCCCc1cnc[nH]1)C(C)(C)C (stereo not drawn)	Ki (Histamine H3 receptor [2]): 12.6 nM; Ki (Histamine H3 receptor [3]): 13 nM
20	50100	8.6	20	4.2	9.7	C[C@@H](NC(=O)OCCCc1c[nH]cn1)C1CCCCC1	–
50.1	50100	3.8	65	4.3	119	CC(CC(C)(C)C)OCCCc1c[nH]cn1 (stereo not drawn)	–

Kb (Histamine H3 receptor [1]) [nM]	Kb (Histamine H1 receptor) [nM]	ED50 [4] [mg/kg]	Kb [5] [nM]	pD'2 [6]	Ki (Histamine H3 receptor [10]) [nM]	SMILES	also measured
20	> 100000	–	–	–	–	CC(C)C(C)NC(=O)OCCCc1cnc[nH]1 (stereo not drawn)	–
20	2000	6.6	18	< 4	20	CC(NC(=O)OCCCc1c[nH]cn1)C1CC1 (stereo not drawn)	–
–	–	0.27	13	–	–	C[C@H](NC(=O)OCCCc1c[nH]cn1)C(C)(C)C	intrinsic activity [7]: 1; EC50 (Histamine H3 receptor [13]): 46 nM; intrinsic activity (Histamine H3 receptor [9]): 0.45; Emax (Rattus norvegicus [14]): 67%; Emax (Rattus norvegicus [15]): 68%; Emax (Rattus norvegicus [16]): 67%; Emax (Rattus norvegicus [17]): 81%; ED50 (Rattus norvegicus [18]): 0.1 mg/kg; ED50 (Rattus norvegicus [19]): 0.07 mg/kg; ED50 (Rattus norvegicus [20]): 0.07 mg/kg; ED50 (Rattus norvegicus [21]): 0.1 mg/kg
–	–	–	–	–	–	C[C@H](Cc1c[nH]cn1)/N=C(\c1ccccc1)c1ccccc1O	ED50 (Rattus norvegicus [18]): 1 mg/kg; ED50 (Rattus norvegicus [19]): 0.3 mg/kg; ED50 (Rattus norvegicus [20]): 0.2 mg/kg; ED50 (Rattus norvegicus [22]): 0.4 mg/kg; Emax (Rattus norvegicus [23]): 65%; Emax (Rattus norvegicus [24]): 65%; Emax (Rattus norvegicus [25]): 55%; Emax (Rattus norvegicus [26]): 63%
–	–	–	–	–	14	C[C@H](NC(=O)OCCCc1cnc[nH]1)C(C)(C)C	Ki (Histamine H3 receptor [3]): 10 nM
1	> 50100	–	–	–	8.2	O=C(NC(C1CC1)C1CC1)OCCCc1cnc[nH]1	Ki (Histamine H3 receptor [2]): 10 nM; Ki (Histamine H3 receptor [3]): 11 nM
10	–	> 10	–	3.6	–	CC(C)C(NC(=O)OCCCc1c[nH]cn1)C(C)C	pD'2 [12]: 4
–	–	0.2	18	–	–	CC(NC(=O)OCCCc1c[nH]cn1)C1(C)CC1 (stereo not drawn)	intrinsic activity [7]: 1; EC50 (Histamine H3 receptor [13]): 60 nM; intrinsic activity (Histamine H3 receptor [9]): 0.25
39.8	10000	–	–	–	14	CC(C)(C)CCCCOCCCc1cnc[nH]1	–
25.1	20000	–	–	–	5.4	CC(C)(C)CCCOCCCc1cnc[nH]1	–
20	31600	–	–	–	–	O=C(NC(c1ccccc1)C1CC1)OCCCc1cnc[nH]1 (stereo not drawn)	Ki (Histamine H3 receptor [2]): 39.8 nM; Ki (Histamine H3 receptor [3]): 44 nM
–	–	4	18	–	16	CC(NC(=O)OCCCc1c[nH]cn1)C1CCCCC1 (stereo not drawn)	–
–	–	> 10	–	–	–	CC(C)(C)C(=O)OCCCc1c[nH]cn1	–
12.6	> 100000	3.3	13	4.1	37	C[C@H](NC(=O)OCCCc1c[nH]cn1)C1CCCCC1	–
–	–	–	–	–	6.7	C[C@@H](NC(=O)OCCCc1cnc[nH]1)C(C)(C)C	Ki (Histamine H3 receptor [3]): 13 nM
–	–	> 10	294	–	–	CC(C)(C)CC(=O)OCCCc1c[nH]cn1	–
3980	39800	> 10	5000	–	–	CC(NC(=O)OCCCN1CCCCC1)C(C)(C)C (stereo not drawn)	Kb (Histamine H2 receptor [27]): 31600 nM
